Legend:
Myeloperoxidase [1] = target: T1, Myeloperoxidase (Homo sapiens, UniProt P05164); test: Inhibition of human recombinant MPO-mediated LDL oxidation after 5 mins by ELISA
T1 sequence (P05164 whole entry): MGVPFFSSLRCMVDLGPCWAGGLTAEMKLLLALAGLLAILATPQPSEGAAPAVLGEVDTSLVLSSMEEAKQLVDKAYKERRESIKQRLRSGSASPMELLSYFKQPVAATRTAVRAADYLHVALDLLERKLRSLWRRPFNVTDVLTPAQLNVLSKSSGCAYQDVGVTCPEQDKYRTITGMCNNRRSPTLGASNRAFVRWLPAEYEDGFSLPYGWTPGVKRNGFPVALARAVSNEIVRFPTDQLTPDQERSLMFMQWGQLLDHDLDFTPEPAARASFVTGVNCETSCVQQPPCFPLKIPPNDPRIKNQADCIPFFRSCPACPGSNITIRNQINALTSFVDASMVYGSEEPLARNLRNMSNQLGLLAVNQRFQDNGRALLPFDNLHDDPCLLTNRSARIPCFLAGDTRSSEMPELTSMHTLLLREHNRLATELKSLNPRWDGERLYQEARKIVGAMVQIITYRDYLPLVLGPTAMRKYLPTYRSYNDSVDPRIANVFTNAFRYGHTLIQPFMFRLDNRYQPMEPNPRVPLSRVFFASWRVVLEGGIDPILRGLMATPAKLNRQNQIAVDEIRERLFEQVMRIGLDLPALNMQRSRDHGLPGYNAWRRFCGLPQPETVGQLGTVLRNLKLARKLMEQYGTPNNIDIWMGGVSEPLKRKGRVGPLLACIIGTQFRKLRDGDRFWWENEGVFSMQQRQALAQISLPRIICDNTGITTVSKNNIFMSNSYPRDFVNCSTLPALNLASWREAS
Summary of the method: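 Recombinant MPO (1 µg/mL) with human plasma LDL (1000 µg/mL; ultracentrifuged fraction 1.019–1.067 g/mL, desalted in PBS) in PBS pH 7.2 with 4 mM HCl and test compound at several concentrations. Reaction started with 100 µM H2O2 at 37 °C and stopped after 5 min on ice. Oxidized LDL read by ELISA: 200 ng/well LDL coated, Mab AG9 antibody, alkaline phosphatase anti-mouse IgG, p-nitrophenyl phosphate, A405 corrected at 655 nm.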

Myeloperoxidase [2] = target: T1, Myeloperoxidase; test: Inhibition of human recombinant MPO-mediated taurine chlorination after 5 mins by microplate assay; type: single protein
Summary of the method: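 Recombinant MPO (40 nM) in 10 mM phosphate pH 7.4 with 300 mM NaCl and 15 mM taurine, inhibitor up to 20 µM, 37 °C. Started with H2O2 (100 µM), stopped after 5 min with catalase. Taurine chloramine measured with thionitrobenzoic acid at 412 nm. IC50 taken from the absorbance–concentration curve; no H2O2 set as 100% inhibition, no inhibitor as 0%.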

Rattus norvegicus [3] = test: Toxicity in Wistar Han rat assessed as mortality at 10 to 100 mg/kg, ip after 4 days; type: organism-based; parameters: dose 10-100 mg/kg, route intraperitoneal; conditions: in vivo, 96 h
Rattus norvegicus [4] = test: Toxicity in Wistar Han rat assessed as occurrence of piloerection at 100 mg/kg, ip after 48 hrs; type: organism-based; parameters: dose 100 mg/kg, route intraperitoneal; conditions: in vivo
Summary of the method: (§1)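 Male Wistar Han rats (~285 g), 3 per group, given one i.p. dose in 2 ml alcohol/water 1:3 (v/v); vehicle-only controls. Doses were 10 or 100 mg/kg, or 1, 10 or 100 mg/kg, depending on the compound. Clinical signs recorded daily. Rats killed by exsanguination after 4 days, with gross organ examination at necropsy.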

[5] = target: Sodium-dependent serotonin transporter (Homo sapiens, UniProt P31645); test: Inhibition of serotonin reuptake at human SERT expressed in HEK293 cells coexpressing macrophage scavenger receptor; type: cell-based
Sequence of Sodium-dependent serotonin transporter (P31645 whole entry): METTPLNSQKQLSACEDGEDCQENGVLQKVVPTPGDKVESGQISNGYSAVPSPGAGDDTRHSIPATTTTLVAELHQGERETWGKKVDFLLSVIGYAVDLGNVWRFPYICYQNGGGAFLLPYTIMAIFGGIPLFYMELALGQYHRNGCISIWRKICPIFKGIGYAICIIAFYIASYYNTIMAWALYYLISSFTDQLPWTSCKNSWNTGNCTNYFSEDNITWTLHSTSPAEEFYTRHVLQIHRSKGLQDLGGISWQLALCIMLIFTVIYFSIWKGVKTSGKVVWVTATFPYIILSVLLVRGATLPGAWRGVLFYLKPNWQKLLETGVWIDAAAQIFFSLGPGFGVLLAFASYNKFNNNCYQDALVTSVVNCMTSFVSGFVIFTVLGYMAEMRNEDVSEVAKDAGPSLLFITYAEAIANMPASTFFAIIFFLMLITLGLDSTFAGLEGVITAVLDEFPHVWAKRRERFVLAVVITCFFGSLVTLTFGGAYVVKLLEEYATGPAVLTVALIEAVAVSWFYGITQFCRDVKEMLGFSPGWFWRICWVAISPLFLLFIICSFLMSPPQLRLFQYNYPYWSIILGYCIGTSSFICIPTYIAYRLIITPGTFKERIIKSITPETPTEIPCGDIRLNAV
Summary of the method: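 HEK-293 MSR cells grown in DMEM with 10% FCS, penicillin/streptomycin and 6 µg/mL Geneticin at 37 °C and 5% CO2. Cells transfected with a pcDNA3.1 human SERT plasmid and assayed for [3H]5-HT uptake.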

Homo sapiens = species on record: Homo sapiens; test: Selectivity ratio of Ki for human SERT to IC50 for human recombinant MPO-mediated LDL oxidation
Summary of the method: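 Ratio of two measured values. Recombinant human MPO (1 µg/mL) oxidised LDL (1000 µg/mL) in PBS pH 7.2 with 4 mM HCl and 100 µM H2O2 at 37 °C for 5 min. Oxidised LDL was detected by ELISA with Mab AG9 at 405 nm to give the IC50. hSERT was transiently expressed in HEK-293 MSR cells and assayed by [3H]5-HT uptake.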

Rattus norvegicus [6] = test: Toxicity in Wistar Han rat at 10 mg/kg, ip; type: organism-based; parameters: dose 10 mg/kg, route intraperitoneal; conditions: in vivo; summary of the method: as §1
Rattus norvegicus [7] = test: Toxicity in Wistar Han rat assessed as paralysis of hind limbs at 100 mg/kg, ip after 48 hrs; type: organism-based, Hindlimb; parameters: dose 100 mg/kg, route intraperitoneal; conditions: in vivo; summary of the method: as §1
Rattus norvegicus [8] = test: Toxicity in Wistar Han rat assessed as occurrence of macroscopic liver lesions at 100 mg/kg, ip by necropsic analysis; type: organism-based; parameters: dose 100 mg/kg, route intraperitoneal; conditions: in vivo; summary of the method: as §1
Rattus norvegicus [9] = test: Toxicity in Wistar Han rat assessed as prostarted posture at 100 mg/kg, ip after 24 hrs; type: organism-based; parameters: dose 100 mg/kg, route intraperitoneal; conditions: in vivo; summary of the method: as §1
Rattus norvegicus [10] = test: Toxicity in Wistar Han rat assessed as macroscopic kidney lesions at 1 to 100 mg/kg, ip by necropsic analysis; type: organism-based; parameters: dose 1-100 mg/kg, route intraperitoneal; conditions: in vivo
Summary of the method: (§2)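 Male Wistar Han rats (~285 g), 3 per group, received a single i.p. dose of 1, 10 or 100 mg/kg in alcohol/water 1:3 (v/v), with vehicle controls. Clinical signs were recorded daily. After 4 days, rats were killed by exsanguination, and liver, kidney, heart and muscle were examined grossly at necropsy.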

Rattus norvegicus [11] = test: Toxicity in Wistar Han rat assessed as macroscopic muscle lesions at 1 to 100 mg/kg, ip by necropsic analysis; type: organism-based, Muscle tissue; parameters: dose 1-100 mg/kg, route intraperitoneal; conditions: in vivo; summary of the method: as §2
Rattus norvegicus [12] = test: Toxicity in Wistar Han rat at 1 to 10 mg/kg, ip; type: organism-based; parameters: dose 1-10 mg/kg, route intraperitoneal; conditions: in vivo
Summary of the method: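 Male Wistar Han rats (~285 g), 3 per group, received a single i.p. injection of 1 or 10 mg/kg in alcohol/water 1:3 (v/v), with vehicle controls. Physical and clinical signs were recorded daily for 4 days, followed by exsanguination and gross necropsy.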

Rattus norvegicus [13] = test: Toxicity in Wistar Han rat assessed as occurrence of piloerection at 100 mg/kg, ip after 24 hrs; type: organism-based; parameters: dose 100 mg/kg, route intraperitoneal; conditions: in vivo; summary of the method: as §1
Rattus norvegicus [14] = test: Toxicity in Wistar Han rat assessed as mortality at 1 to 100 mg/kg, ip; type: organism-based; parameters: dose 1-100 mg/kg, route intraperitoneal; conditions: in vivo
Rattus norvegicus [15] = test: Toxicity in Wistar Han rat assessed as macroscopic heart lesions at 1 to 100 mg/kg, ip by necropsic analysis; type: organism-based; parameters: dose 1-100 mg/kg, route intraperitoneal; conditions: in vivo; summary of the method: as §2
Rattus norvegicus [16] = test: Toxicity in Wistar Han rat assessed as macroscopic liver lesions at 1 to 100 mg/kg, ip by necropsic analysis; type: organism-based; parameters: dose 1-100 mg/kg, route intraperitoneal; conditions: in vivo; summary of the method: as §2

SMILES	IC50 (Myeloperoxidase [1]; read-out: IC50)	IC50 (Myeloperoxidase [2]; read-out: IC50)	Ki ([5]; read-out: Ki)	Ratio (Homo sapiens)	further results
NC(=O)CCCCc1c[nH]c2ccc(F)cc12	43 nM	39 nM	–	–	–
NCCSCCc1c[nH]c2c(F)cccc12	–	–	24 nM	8	Activity (Rattus norvegicus [3]): Non-toxic; Activity (Rattus norvegicus [4]): Toxic; Activity (Rattus norvegicus [6]): Non-toxic; Activity (Rattus norvegicus [7]): Toxic; Activity (Rattus norvegicus [8]): Toxic
NCC(N)CCc1c[nH]c2ccc(F)cc12 (stereo not given)	26 nM	60 nM	12 nM	0.2	–
N#CSCCCc1c[nH]c2ccc(F)cc12	–	–	–	42	–
CCSCCCc1c[nH]c2ccc(F)cc12	> 100 nM	> 100 nM	–	–	Ki ([5]; hek293): Not Active
N#CCCCc1c[nH]c2ccc(C(=O)O)cc12	–	–	–	–	IC50 (Myeloperoxidase [1]): Not Active; Ki ([5]; hek293): Not Active; IC50 (Myeloperoxidase [2]): Not Active
Fc1ccc2[nH]cc(CCCNCc3ccccc3)c2c1	30 nM	13 nM	53 nM	4.1	–
NC(=O)CCCc1c[nH]c2ccc(F)cc12	–	18 nM	–	35	Activity (Rattus norvegicus [9]): Toxic; Activity (Rattus norvegicus [10]): Non-toxic; Activity (Rattus norvegicus [11]): Non-toxic; Activity (Rattus norvegicus [12]): Non-toxic; Activity (Rattus norvegicus [13]): Toxic; Activity (Rattus norvegicus [14]): Non-toxic; Activity (Rattus norvegicus [15]): Non-toxic; Activity (Rattus norvegicus [16]): Non-toxic
NCCCCc1c[nH]c2c(F)cccc12	–	–	8 nM	1.3	–
NCCc1c[nH]c2ccccc12 [TRYPTAMINE]	–	770 nM	–	–	–
CCCc1c[nH]c2ccc(F)cc12	> 100 nM	> 100 nM	–	–	Ki ([5]; hek293): Not Active
OCCNCCc1c[nH]c2ccc(F)cc12	31 nM	10 nM	10 nM	1	–
Fc1ccc2[nH]cc(CCCN3CCN(c4ccccc4)CC3)c2c1	60 nM	22 nM	36 nM	1.6	–
NCCSCCCc1c[nH]c2ccc(F)cc12	–	35 nM	0.9 nM	0.02	–
NCCCc1c[nH]c2c(F)cccc12	26 nM	24 nM	24 nM	1	–
NCCCc1c[nH]c2ccc(C(=O)O)cc12	–	–	–	–	IC50 (Myeloperoxidase [1]): Not Active; Ki ([5]; hek293): Not Active; IC50 (Myeloperoxidase [2]): Not Active

SMILES	IC50 (Myeloperoxidase [1]; read-out: IC50)	IC50 (Myeloperoxidase [2]; read-out: IC50)	Ki ([5]; read-out: Ki)	Ratio (Homo sapiens)	further results
CCN(CCCc1c[nH]c2ccc(F)cc12)S(C)(=O)=O	–	37 nM	12 nM	0.3	–
N[C@@H](Cc1ccc(O)cc1)C(=O)O [TYROSINE]	–	–	–	–	IC50 (Myeloperoxidase [2]): Not Active
CCSCCc1c[nH]c2ccc(F)cc12	> 100 nM	> 100 nM	–	–	Ki ([5]; hek293): Not Active
CCN(CCc1c[nH]c2ccc(F)cc12)S(C)(=O)=O	–	–	–	12	–
OCCNCCCc1c[nH]c2ccc(F)cc12	43 nM	10 nM	62 nM	6.2	–
NCCc1c[nH]c2c(F)cccc12	28 nM	29 nM	29 nM	1	–
NC(=O)CCc1c[nH]c2ccc(F)cc12	34 nM	132 nM	–	–	–
CCNC(=O)CCCc1c[nH]c2ccc(F)cc12	243 nM	182 nM	–	–	–
NCCSCCCc1c[nH]c2c(F)cccc12	> 100 nM	> 100 nM	539 nM	–	–
NCCSCCc1c[nH]c2ccc(F)cc12	–	–	2.3 nM	0.6	–
NCCCCc1c[nH]c2ccc(C(=O)O)cc12	–	–	–	–	IC50 (Myeloperoxidase [1]): Not Active; Ki ([5]; hek293): Not Active; IC50 (Myeloperoxidase [2]): Not Active
NC(=O)CCCCc1c[nH]c2c(F)cccc12	44 nM	34 nM	–	–	–
NCCc1c[nH]c2ccc(O)cc12 [SEROTONIN]	–	–	–	–	IC50 (Myeloperoxidase [2]): Not Active
NC(=O)CCc1c[nH]c2c(F)cccc12	64 nM	271 nM	–	–	–
N#CCCCc1c[nH]c2ccc(F)cc12	72 nM	63 nM	184 nM	2.9	–

Reference: ChEMBL document CHEMBL2346663 (J Med Chem, 2013)
